# Measurements as given in ChEMBL document CHEMBL5696442, “Discovery of type II inhibitors of TGFβ-activated kinase 1 (TAK1) and mitogen-activated protein kinase kinase kinase kinase 2 (MAP4K2)” (J Med Chem, 2015).
# Calls of active or inactive are those of the source. The rule behind the calls is not given here.
# How the values were obtained:
# [1] = system: GEN2.2; test: Inhibition of CL097 induced p-105 phosphorylation level in human GEN2.2 cells at 1 uM preincubated with compound for 1 hr followed by CL097 stimulation and measured after 30 mins by Western blot analysis; type: functional, cell-based
# Procedure, shortened: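 Gen2.2 cells were pretreated with compound at 1 μM for 1 h, then stimulated with CL097 for 30 min. Lysates were analysed by Western blot for phosphorylation of p105, p38 and JNK1/2.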
# [2] = molecular target: Tyrosine-protein kinase CSK (Homo sapiens, UniProt P41240); test: Inhibition of CSK ACT labeling site harbouring VSDFGLTKEASSTQDTGKLPVK in human Huh-7 cell lysate at 1 uM by KiNativ Profiling analysis relative to control; type: subcellular
# [3] = molecular target: Serine/threonine-protein kinase 10 (Homo sapiens) (UniProt O94804); test: Inhibition of LOK Lys1 labeling site in human A-375 cells at 0.5 uM by KiNativ Profiling analysis relative to control; type: cell-based
# [4] = molecular target: Proto-oncogene tyrosine-protein kinase Src (Homo sapiens, UniProt P12931); test: Inhibition of SRC Lys1 labeling site in human A-375 cells at 0.5 uM by KiNativ Profiling analysis relative to control; type: cell-based
# [5] = molecular target: Tyrosine-protein kinase ABL1 (Homo sapiens, UniProt P00519); test: Inhibition of ABL (unknown origin) ACT labeling site by KiNativ Profiling analysis
# [6] = system: BaF3; test: Antiproliferative activity against parental mouse BaF3 cells harbouring Bcr/Abl assessed reduction in cell viability measured after 48 hrs by Celltiter-glo assay; type: functional, cell-based; conditions: BaF3, 48 h
# Procedure, shortened: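 Cells were grown with serial dilutions of compound for 48 h, and viability was read by CellTiter-Glo. IC50 was derived from the dose–response curve. Parental Ba/F3 cells were grown in the presence of interleukin 3. The BCR-ABL line is BCR-ABL-dependent Ba/F3.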
# [7] = molecular target: 5'-AMP-activated protein kinase catalytic subunit alpha-2 (Homo sapiens) (UniProt P54646); test: Inhibition of AMPKa2 Lys1 labeling site in human A-375 cells at 5 uM by KiNativ Profiling analysis relative to control; type: cell-based
# Procedure, shortened: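 Live A375 melanoma cells were treated with compound at 5 or 0.5 μM, then lysed. The lysates were labeled with a lysine-reactive ATP or ADP-biotin probe. Kinase protection from probe labeling was measured by KiNativ.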
# [8] = molecular target: Tyrosine-protein kinase Fer (Homo sapiens, UniProt P16591); test: Inhibition of FER Lys1 labeling site harbouring TSVAVKTCKEDLPQELKin human A-375 cells at 5 uM by KiNativ Profiling analysis relative to control; type: cell-based
# [9] = molecular target: Serine/threonine-protein kinase Nek7 (Homo sapiens) (UniProt Q8TDX7); test: Inhibition of NEK7 Lys1 labeling site in human A-375 cells at 5 uM by KiNativ Profiling analysis relative to control; type: cell-based
# [10] = molecular target: Serine/threonine-protein kinase tousled-like 2 (Homo sapiens) (UniProt Q86UE8); test: Inhibition of TLK2 Lys1 labeling site in human A-375 cells at 5 uM by KiNativ Profiling analysis relative to control; type: cell-based
# [11] = molecular target: Serine/threonine-protein kinase WNK3 (Homo sapiens) (UniProt Q9BYP7); test: Inhibition of Wnk3 Lys2 labeling site in human A-375 cells at 5 uM by KiNativ Profiling analysis relative to control; type: cell-based
# [12] = molecular target: DNA-PK/Ku70/Ku85 (Homo sapiens) (UniProt P78527+P12956+P13010); test: Inhibition of DNAPK ATP labeling site harbouring EHPFLVKGGEDLR in human A-375 cells at 0.5 uM by KiNativ Profiling analysis relative to control; type: cell-based
# Procedure, shortened: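 Live A375 melanoma cells were treated with compound at 0.5 or 5 μM, then lysed. Lysates were labeled with a lysine-reactive ATP or ADP-biotin probe. The read-out was protection of each kinase probe-labeling site from labeling, relative to control.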
# [13] = molecular target: Dual specificity mitogen-activated protein kinase kinase 2 (Homo sapiens) (UniProt P36507); test: Inhibition of MAP2K2 Lys1 labeling site in human A-375 cells at 0.5 uM by KiNativ Profiling analysis relative to control; type: cell-based
# [14] = molecular target: Serine/threonine-protein kinase WNK3 (Homo sapiens) (UniProt Q9BYP7); test: Inhibition of Wnk3 Lys2 labeling site in human A-375 cells at 0.5 uM by KiNativ Profiling analysis relative to control; type: cell-based
# [15] = molecular target: Cyclin-dependent kinase 9 (Homo sapiens) (UniProt P50750); test: Inhibition of CDK9 Lys2 labeling site in human A-375 cells at 0.05 uM by KiNativ Profiling analysis relative to control; type: cell-based
# [16] = molecular target: Mitogen-activated protein kinase kinase kinase 1 (Homo sapiens) (UniProt Q13233); test: Inhibition of MAP3K1 Lys2 labeling site in human A-375 cells at 0.05 uM by KiNativ Profiling analysis relative to control; type: cell-based
# [17] = molecular target: Serine/threonine-protein kinase MRCK beta (Homo sapiens) (UniProt Q9Y5S2); test: Inhibition of MRCKb in human A-375 cells at 0.05 uM by KiNativ Profiling analysis relative to control; type: cell-based
# [18] = molecular target: Serine/threonine-protein kinase 26 (Homo sapiens) (UniProt Q9P289); test: Inhibition of MST4 Lys2 labeling site in human A-375 cells at 0.05 uM by KiNativ Profiling analysis relative to control; type: cell-based
# [19] = molecular target: T1, Mitogen-activated protein kinase 12 (Homo sapiens) (UniProt P53778); test: Inhibition of p38 gamma Lys2 labeling site in human A-375 cells at 0.05 uM by KiNativ Profiling analysis relative to control; type: cell-based
# T1 sequence (whole entry): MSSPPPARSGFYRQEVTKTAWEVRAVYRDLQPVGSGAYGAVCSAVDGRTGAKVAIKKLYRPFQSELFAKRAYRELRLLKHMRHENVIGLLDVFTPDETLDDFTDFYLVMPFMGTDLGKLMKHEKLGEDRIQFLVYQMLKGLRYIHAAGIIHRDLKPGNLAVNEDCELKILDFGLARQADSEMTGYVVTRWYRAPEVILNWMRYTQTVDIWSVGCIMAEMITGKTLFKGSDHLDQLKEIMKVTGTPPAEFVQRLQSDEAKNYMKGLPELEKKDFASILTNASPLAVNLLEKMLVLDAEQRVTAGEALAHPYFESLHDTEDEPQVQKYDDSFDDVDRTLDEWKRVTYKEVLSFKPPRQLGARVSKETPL
# Chain of Serine/threonine-protein kinase WNK3 (Homo sapiens) (Q9BYP7 whole entry): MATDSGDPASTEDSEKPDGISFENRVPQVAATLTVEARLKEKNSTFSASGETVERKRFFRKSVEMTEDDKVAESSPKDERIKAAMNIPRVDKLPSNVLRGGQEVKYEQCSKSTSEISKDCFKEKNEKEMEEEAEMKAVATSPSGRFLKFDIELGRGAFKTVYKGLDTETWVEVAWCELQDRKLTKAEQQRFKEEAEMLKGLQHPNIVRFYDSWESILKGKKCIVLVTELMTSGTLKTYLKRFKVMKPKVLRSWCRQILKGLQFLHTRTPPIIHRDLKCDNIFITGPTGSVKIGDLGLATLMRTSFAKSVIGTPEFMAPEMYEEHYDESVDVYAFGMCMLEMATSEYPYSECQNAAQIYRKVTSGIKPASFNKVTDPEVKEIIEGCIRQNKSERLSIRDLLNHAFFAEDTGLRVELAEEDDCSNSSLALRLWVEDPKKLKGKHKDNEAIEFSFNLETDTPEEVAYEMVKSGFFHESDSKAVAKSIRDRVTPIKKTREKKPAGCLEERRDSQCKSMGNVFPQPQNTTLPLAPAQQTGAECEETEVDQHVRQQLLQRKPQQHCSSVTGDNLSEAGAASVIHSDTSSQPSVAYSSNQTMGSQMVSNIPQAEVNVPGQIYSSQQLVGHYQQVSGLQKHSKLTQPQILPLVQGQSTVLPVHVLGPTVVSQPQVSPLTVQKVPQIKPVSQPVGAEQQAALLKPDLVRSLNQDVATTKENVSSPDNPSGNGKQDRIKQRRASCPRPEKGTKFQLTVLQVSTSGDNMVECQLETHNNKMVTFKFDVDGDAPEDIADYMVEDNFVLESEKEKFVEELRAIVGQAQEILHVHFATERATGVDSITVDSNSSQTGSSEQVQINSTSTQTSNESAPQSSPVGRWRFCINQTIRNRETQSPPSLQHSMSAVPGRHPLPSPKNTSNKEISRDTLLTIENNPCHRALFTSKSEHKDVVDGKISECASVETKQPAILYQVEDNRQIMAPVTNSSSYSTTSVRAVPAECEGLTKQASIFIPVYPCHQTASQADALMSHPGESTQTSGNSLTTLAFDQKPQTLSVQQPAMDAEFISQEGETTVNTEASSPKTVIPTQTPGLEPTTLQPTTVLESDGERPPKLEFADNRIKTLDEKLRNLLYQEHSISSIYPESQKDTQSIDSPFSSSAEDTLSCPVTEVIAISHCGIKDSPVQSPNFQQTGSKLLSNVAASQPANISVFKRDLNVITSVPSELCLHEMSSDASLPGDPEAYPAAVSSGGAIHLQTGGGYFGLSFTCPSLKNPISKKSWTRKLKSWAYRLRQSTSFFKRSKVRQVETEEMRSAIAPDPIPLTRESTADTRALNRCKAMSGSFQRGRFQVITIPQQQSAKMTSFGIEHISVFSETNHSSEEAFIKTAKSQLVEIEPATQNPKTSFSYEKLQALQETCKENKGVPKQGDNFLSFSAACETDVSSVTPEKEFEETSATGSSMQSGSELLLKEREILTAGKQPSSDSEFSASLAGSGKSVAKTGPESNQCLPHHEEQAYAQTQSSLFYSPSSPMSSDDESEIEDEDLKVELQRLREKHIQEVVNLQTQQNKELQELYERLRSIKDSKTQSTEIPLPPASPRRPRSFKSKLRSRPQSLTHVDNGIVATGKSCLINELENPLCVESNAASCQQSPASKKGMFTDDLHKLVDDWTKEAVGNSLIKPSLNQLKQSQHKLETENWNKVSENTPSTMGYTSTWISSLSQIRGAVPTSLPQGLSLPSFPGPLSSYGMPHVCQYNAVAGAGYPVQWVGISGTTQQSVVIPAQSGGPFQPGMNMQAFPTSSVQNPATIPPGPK
# Chain of Serine/threonine-protein kinase tousled-like 2 (Homo sapiens) (Q86UE8 whole entry, looked up): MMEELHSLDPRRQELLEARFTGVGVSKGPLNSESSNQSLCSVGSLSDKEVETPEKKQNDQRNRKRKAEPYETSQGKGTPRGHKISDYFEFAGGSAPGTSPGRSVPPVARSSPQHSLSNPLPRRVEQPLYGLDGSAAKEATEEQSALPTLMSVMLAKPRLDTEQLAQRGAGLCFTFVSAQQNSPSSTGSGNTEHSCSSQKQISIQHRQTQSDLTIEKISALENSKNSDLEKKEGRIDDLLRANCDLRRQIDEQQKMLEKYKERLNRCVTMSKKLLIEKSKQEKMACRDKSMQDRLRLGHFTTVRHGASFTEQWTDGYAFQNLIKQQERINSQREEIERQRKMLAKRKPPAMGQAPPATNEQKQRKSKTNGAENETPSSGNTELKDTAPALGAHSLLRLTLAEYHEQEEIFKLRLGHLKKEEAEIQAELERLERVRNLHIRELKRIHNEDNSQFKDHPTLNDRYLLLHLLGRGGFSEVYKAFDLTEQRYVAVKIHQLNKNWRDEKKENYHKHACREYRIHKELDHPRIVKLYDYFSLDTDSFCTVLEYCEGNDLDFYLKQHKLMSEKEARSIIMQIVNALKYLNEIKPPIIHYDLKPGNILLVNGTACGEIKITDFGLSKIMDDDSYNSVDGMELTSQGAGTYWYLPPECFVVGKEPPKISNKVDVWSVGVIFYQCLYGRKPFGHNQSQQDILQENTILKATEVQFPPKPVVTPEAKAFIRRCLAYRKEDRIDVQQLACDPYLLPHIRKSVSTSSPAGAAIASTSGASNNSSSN
# Chain of Dual specificity mitogen-activated protein kinase kinase 2 (Homo sapiens) (P36507 whole entry): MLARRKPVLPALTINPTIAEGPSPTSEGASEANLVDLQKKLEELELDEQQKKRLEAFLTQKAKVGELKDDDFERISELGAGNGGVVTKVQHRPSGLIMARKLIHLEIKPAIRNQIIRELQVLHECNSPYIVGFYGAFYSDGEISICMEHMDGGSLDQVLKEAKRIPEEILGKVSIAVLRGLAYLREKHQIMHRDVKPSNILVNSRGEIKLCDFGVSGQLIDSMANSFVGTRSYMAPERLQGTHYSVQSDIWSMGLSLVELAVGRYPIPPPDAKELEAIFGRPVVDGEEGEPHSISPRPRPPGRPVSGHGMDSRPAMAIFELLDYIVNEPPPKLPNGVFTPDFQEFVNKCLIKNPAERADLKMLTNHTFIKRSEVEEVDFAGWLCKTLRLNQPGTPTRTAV
# Chain of Mitogen-activated protein kinase kinase kinase 1 (Homo sapiens) (Q13233 whole entry): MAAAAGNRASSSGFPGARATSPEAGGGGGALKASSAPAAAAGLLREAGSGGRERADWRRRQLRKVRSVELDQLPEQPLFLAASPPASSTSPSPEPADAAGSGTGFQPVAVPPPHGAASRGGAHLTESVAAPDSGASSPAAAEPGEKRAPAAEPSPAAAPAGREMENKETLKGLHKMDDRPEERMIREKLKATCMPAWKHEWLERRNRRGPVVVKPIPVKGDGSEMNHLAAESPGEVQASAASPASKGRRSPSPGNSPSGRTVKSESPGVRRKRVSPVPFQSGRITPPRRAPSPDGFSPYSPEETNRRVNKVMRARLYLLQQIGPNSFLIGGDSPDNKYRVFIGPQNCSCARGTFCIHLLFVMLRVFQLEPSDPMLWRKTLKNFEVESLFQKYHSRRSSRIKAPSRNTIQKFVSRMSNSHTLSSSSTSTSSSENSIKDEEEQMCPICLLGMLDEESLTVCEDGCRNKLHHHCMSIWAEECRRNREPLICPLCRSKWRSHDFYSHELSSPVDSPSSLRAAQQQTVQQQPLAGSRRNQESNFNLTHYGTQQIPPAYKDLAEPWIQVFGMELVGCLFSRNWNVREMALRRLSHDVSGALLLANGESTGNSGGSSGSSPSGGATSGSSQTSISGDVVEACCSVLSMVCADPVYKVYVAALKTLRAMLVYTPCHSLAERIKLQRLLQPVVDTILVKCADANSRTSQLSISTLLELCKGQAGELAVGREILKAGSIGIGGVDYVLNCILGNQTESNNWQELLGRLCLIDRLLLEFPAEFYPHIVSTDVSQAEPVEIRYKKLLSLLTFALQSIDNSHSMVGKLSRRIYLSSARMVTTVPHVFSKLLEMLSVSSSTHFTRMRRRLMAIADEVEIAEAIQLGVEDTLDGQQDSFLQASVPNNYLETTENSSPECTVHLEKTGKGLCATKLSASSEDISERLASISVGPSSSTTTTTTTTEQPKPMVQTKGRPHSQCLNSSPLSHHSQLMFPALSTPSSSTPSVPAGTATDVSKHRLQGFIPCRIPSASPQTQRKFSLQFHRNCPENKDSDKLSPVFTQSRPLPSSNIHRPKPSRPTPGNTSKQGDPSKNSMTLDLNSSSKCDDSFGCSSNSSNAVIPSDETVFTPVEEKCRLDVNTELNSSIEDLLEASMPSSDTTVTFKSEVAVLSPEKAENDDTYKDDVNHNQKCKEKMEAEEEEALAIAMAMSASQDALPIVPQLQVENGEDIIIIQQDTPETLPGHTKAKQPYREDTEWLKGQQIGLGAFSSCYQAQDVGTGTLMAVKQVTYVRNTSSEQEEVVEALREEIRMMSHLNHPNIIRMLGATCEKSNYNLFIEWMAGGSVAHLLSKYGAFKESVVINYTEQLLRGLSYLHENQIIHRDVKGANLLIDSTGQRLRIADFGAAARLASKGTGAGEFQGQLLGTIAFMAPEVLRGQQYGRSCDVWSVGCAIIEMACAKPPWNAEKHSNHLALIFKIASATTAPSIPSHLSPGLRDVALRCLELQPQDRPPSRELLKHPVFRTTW
# Chain of Serine/threonine-protein kinase 26 (Homo sapiens) (Q9P289 2-416 limits assumed): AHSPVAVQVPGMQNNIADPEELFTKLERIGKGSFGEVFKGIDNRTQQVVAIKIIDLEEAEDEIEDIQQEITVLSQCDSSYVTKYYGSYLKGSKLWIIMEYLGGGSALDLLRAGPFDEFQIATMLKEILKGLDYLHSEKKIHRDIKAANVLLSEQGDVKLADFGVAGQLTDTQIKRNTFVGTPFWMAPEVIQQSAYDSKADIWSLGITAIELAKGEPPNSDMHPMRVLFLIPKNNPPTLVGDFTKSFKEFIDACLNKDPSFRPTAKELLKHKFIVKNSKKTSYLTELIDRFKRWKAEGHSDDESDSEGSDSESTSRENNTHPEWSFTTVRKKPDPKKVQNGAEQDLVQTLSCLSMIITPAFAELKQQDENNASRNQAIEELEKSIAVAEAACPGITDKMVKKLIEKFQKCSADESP
Compound,inhibition [1],inhibition [2] [%],inhibition [3] [%],inhibition [4] [%],IC50 [5] [nM],IC50 [6] [nM],inhibition [7] [%],inhibition [8] [%],inhibition [9] [%],inhibition [10] [%],inhibition [11] [%],inhibition [12] [%],inhibition [13] [%],inhibition [14] [%],inhibition [15] [%],inhibition [16] [%],inhibition [17] [%],inhibition [18] [%],inhibition [19] [%]
CNc1cc(Oc2cc(C(=O)Nc3cc(-n4cnc(C)c4)cc(C(F)(F)F)c3)ccc2C)ncn1,inactive,0.3,,,,,,,,,,,,,,,,,
CNc1cc(Oc2cc(C(=O)Nc3cc(N4CCN(C)CC4)cc(C(F)(F)F)c3)ccc2C)ncn1,,7.9,,,,,,,,,,,,,,,,,
CCN1CCN(Cc2ccc(NC(=O)c3ccc(C)c(Oc4ccnc5[nH]ccc45)c3)cc2C(F)(F)F)CC1,Active,,71.7,77.2,75.2,18,11.6,98.1,0.3,17.7,-5.5,3.2,-3.5,-3,15.4,16.8,-8.8,-0.7,64.9
CCN1CCN(Cc2ccc(NC(=O)c3ccc(C)c(/C=C/c4cnc5[nH]ccc5c4OC)c3)cc2C(F)(F)F)CC1,,,60.7,72.5,51.5,10,37,77.9,-1.8,27.5,14.3,13.8,4.4,7.9,10.7,23.1,12.1,9.1,24.3
